Data reported in ChEMBL document CHEMBL1126554, “Synthesis of novel modified dipeptide inhibitors of human collagenase: beta-mercapto carboxylic acid derivatives” (J Med Chem, 1993).

Columns and labels:
Interstitial collagenase [1] = biological target: T1, Interstitial collagenase (Homo sapiens, UniProt P03956); experiment: Inhibition of radiolabeled rat skin type I collagen degradation by purified human lung fibroblast collagenase.
T1 sequence (P03956 whole entry): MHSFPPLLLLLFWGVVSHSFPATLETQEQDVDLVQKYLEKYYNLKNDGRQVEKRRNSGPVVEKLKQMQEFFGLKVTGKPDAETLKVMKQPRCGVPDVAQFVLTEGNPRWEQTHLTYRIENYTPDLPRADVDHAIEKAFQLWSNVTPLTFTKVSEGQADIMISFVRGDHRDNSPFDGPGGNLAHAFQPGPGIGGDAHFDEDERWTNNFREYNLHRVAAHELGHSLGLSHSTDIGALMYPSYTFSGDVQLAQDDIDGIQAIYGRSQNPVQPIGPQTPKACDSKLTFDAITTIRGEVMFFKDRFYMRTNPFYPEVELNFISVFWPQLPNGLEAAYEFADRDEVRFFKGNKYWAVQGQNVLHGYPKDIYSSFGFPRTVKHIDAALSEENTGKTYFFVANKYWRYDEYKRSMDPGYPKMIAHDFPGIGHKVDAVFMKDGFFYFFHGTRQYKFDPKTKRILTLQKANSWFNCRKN
Outline: (§1)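 Trypsin-activated, semipurified enzyme from WI-38 lung fibroblast culture supernatants. 3H- or 14C-acetylated collagen (100 μg/tube) added at 4 °C, then 37 °C for 1000 min. Spun 12 000 rpm, 15 min, 4 °C. Supernatant peptides counted by scintillation. Enzyme set for 70% degradation.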

Interstitial collagenase [2] = biological target: T1, Interstitial collagenase; experiment: Inhibition of rat skin type I collagen degradation by purified human lung fibroblast collagenase without beta-mercaptoethanol
Outline: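 β-Mercaptoethanol omitted. Enzyme was trypsin-activated, semipurified collagenase from WI-38 fibroblast culture supernatants. Compounds sonicated into MeOH, serially diluted. Collagen 3H- or 14C-acetylated, 100 μg/tube, added to tubes cooled to 4 °C. Incubated 37 °C for 1000 min, centrifuged 12 000 rpm for 15 min at 4 °C. Soluble supernatant peptides counted by liquid scintillation.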

Interstitial collagenase [3] = biological target: T1, Interstitial collagenase; experiment: Inhibition of rat skin type I collagen degradation by purified human lung fibroblast collagenase
Outline: as §1, with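 “supernatants. Compounds sonicated into MeOH and serially diluted; some runs had β-mercaptoethanol at 9.6×10^-5 M final.” for “supernatants.”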

| IC50 (Interstitial collagenase [1]) [nM] | IC50 (Interstitial collagenase [2]) [nM] | IC50 (Interstitial collagenase [3]) [nM] | SMILES |
| --- | --- | --- | --- |
| 25 | – | – | CNC(=O)[C@H](Cc1ccc(OC)cc1)NC(=O)[C@H](CC(C)C)[C@@H](S)CC(=O)O |
| 280 | – | – | CNC(=O)[C@H](Cc1ccc(OC)cc1)NC(=O)[C@H](CC(C)C)[C@@H](S)CC(=O)NCC(=O)OC(C)(C)C |
| 27 | – | – | CNC(=O)[C@H](Cc1ccc(OC)cc1)NC(=O)[C@H](CC(C)C)[C@@H](S)CC(=O)NCC(=O)O |
| 980 | – | – | CNC(=O)[C@H](Cc1ccc(OC)cc1)NC(=O)[C@H](CC(C)C)[C@@H](S)CC(=O)NC(CC(C)C)C(=O)OC(C)(C)C (some centres undefined) |
| 32 | – | – | CNC(=O)[C@H](Cc1ccc(OC)cc1)NC(=O)[C@H](CC(C)C)[C@@H](S)CC(=O)NCC(N)=O |
| 830 | – | – | CNC(=O)[C@H](Cc1ccc(OC)cc1)NC(=O)[C@H](CC(C)C)[C@@H](S)CC(=O)NC(CC(C)C)C(=O)O (some centres undefined) |
| 145 | – | – | CNC(=O)C[C@H](S)[C@@H](CC(C)C)C(=O)N[C@@H](Cc1ccc(OC)cc1)C(=O)NC |
| 10 | – | – | CNC(=O)[C@H](Cc1ccc(OC)cc1)NC(=O)[C@H](CC(C)C)[C@@H](S)CC(=O)OC(C)(C)C |

The remaining lines, values behind:

| SMILES | IC50 (Interstitial collagenase [1]) [nM] | IC50 (Interstitial collagenase [2]) [nM] | IC50 (Interstitial collagenase [3]) [nM] |
| --- | --- | --- | --- |
| CNC(=O)[C@H](Cc1ccc(OC)cc1)NC(=O)[C@H](CC(C)C)[C@@H](S)CC(=O)N1CCN(C)CC1 | 120 | – | – |
| CNC(=O)[C@H](Cc1c[nH]c2ccccc12)NC(=O)[C@H](CC(C)C)[C@@H](S)CC(=O)OC | – | 21 | 2.5 |
| CNC(=O)[C@H](Cc1ccc(OC)cc1)NC(=O)[C@H](CC(C)C)[C@@H](S)CC(N)=O | 23 | – | – |
| CNC(=O)[C@H](Cc1c[nH]c2ccccc12)NC(=O)[C@@H](CC(C)C)[C@H](S)CC(=O)OC | – | – | 12 |
| CNC(=O)[C@H](Cc1ccc(OC)cc1)NC(=O)[C@H](CC(C)C)[C@H](CC(=O)OC)SC(C)=O | 44 | – | – |
| CNC(=O)[C@H](Cc1ccccc1)NC(=O)[C@H](CC(C)C)[C@@H](S)CC(=O)OC | 2 | – | – |
| CNC(=O)[C@H](Cc1ccc(OC)cc1)NC(=O)C(CC(C)C)C(C)S (some centres undefined) | – | – | 17 |
| CNC(=O)[C@H](Cc1c[nH]c2ccccc12)NC(=O)[C@H](CC(C)C)[C@H](CC(=O)OC)SS[C@@H](CC(=O)OC)[C@@H](CC(C)C)C(=O)N[C@@H](Cc1c[nH]c2ccccc12)C(=O)NC | – | 1400 | 22 |
| CNC(=O)[C@H](Cc1c[nH]c2ccccc12)NC(=O)[C@H](CC(C)C)[C@H](CC(=O)OC)SC(C)=O | – | – | 19 |
| CNC(=O)[C@H](Cc1c[nH]c2ccccc12)NC(=O)C(CC(C)C)C(S)CC(=O)OC (stereo in doubt; 56b) | – | – | 810 |
| CNC(=O)[C@H](Cc1c[nH]c2ccccc12)NC(=O)C(CC(C)C)C(S)CC(=O)OC (stereo in doubt; 56c) | – | – | 730 |
| CNC(=O)[C@@H](NC(=O)C(CC(C)C)C(S)CC(=O)OC)C(C)OCc1ccccc1 (stereo in doubt; 57ab) | 3 | – | – |
| CNC(=O)[C@@H](NC(=O)C(CC(C)C)C(S)CC(=O)OC)C(C)OCc1ccccc1 (stereo in doubt; 57cd) | 13 | – | – |
| COC(=O)C[C@H](S)[C@@H](CC(C)C)C(=O)N[C@@H](Cc1ccccc1)C(N)=O (stereo in doubt; 58cd) | 190 | – | – |
